{"source": "ChEMBL document CHEMBL2440064", "about": "“Synthesis and biological evaluation of 2-amino-5-aryl-3-benzylthiopyridine scaffold based potent c-Met inhibitors” (Bioorg Med Chem, 2013)", "key": {"[1]": {"target": "T1, Hepatocyte growth factor receptor (Homo sapiens, UniProt P08581)", "T1 sequence (P08581 whole entry)": "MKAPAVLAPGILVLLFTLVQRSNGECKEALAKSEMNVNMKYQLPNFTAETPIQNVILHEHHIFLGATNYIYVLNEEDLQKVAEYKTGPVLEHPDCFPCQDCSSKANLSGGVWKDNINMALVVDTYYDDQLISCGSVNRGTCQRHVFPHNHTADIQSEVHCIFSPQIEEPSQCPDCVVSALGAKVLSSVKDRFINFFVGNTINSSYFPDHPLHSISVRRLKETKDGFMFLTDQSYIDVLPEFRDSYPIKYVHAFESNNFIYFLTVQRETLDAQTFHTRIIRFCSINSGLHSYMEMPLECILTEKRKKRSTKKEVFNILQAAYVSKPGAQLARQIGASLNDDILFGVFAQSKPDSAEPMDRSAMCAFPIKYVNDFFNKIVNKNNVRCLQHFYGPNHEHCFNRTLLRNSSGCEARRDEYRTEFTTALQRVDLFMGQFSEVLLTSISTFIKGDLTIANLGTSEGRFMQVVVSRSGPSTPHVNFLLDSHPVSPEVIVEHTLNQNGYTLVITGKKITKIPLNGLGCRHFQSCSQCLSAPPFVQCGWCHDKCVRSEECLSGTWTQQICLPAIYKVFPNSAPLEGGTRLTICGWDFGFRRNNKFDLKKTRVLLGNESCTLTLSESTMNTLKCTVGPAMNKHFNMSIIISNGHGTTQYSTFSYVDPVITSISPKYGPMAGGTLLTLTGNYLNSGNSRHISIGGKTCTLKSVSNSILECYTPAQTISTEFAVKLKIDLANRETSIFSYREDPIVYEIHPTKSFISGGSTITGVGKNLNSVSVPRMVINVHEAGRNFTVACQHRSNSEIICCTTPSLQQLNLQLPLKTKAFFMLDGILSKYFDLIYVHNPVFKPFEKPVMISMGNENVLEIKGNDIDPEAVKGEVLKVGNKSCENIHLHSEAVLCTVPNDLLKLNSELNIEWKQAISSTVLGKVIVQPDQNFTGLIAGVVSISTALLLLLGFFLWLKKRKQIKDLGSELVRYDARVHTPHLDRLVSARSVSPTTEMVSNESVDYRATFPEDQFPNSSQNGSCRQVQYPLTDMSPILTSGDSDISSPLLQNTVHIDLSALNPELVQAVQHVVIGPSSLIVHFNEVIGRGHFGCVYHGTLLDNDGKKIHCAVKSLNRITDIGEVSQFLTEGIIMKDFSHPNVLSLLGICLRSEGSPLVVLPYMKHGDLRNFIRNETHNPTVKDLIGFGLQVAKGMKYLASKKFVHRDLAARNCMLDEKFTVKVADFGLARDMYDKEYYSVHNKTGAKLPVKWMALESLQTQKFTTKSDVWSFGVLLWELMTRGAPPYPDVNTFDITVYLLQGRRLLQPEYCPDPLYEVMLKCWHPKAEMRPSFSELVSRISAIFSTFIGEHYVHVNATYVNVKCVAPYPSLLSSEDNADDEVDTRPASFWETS", "assay": "Inhibition of c-Met in gefitinib-resistant human HCC827 cells assessed as inhibition of AKT phosphorylation at 0.5 uM after 2 hrs by Western blotting analysis", "type": "cell-based", "summary_of_the_method": "(§1)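 Cells grown to exponential phase, treated with compound 2 h at 37°C, lysed in 1× SDS sample buffer, resolved on 10% SDS-PAGE and transferred to nitrocellulose for immunoblotting.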"}, "NIH3T3": {"test_system": "NIH3T3", "assay": "Antiproliferative activity against mouse NIH/3T3 cells expressing TPR/Met fusion protein after 72 hrs", "type": "functional, cell-based", "conditions": "NIH3T3, 72 h", "summary_of_the_method": "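Cells seeded in 96-well plates, exposed next day to a range of compound concentrations and cultured 72 h; proliferation read by sulforhodamine B or CCK-8. IC50 as mean ± SD (μM) from three separate experiments.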"}, "NCI-H441": {"test_system": "NCI-H441", "assay": "Antiproliferative activity against human NCI-H441 cells after 72 hrs", "conditions": "NCI-H441, 72 h"}, "[2]": {"target": "T1, Hepatocyte growth factor receptor", "assay": "Inhibition of c-Met in human MKN45 cells assessed as inhibition of p44/42 phosphorylation at 0.16 to 20 uM after 2 hrs by Western blotting analysis", "type": "cell-based", "conditions": "MKN-45", "summary_of_the_method": "as §1"}}, "note": "The source made the active and inactive calls. No cut-off for these calls is given here.", "data": [{"molecule": "C[C@@H](Sc1cc(-c2cnn(C3CCNCC3)c2)cnc1N)c1c(Cl)ccc(F)c1Cl", "values": [{"measurement": "inhibition", "setting": "[1]", "value": "inactive"}, {"measurement": "IC50", "setting": "NIH3T3", "value": 0.61, "unit": "µM"}, {"measurement": "IC50", "setting": "NCI-H441", "value": 15.5, "unit": "µM"}, {"measurement": "inhibition", "setting": "[2]", "value": "Active"}]}]}
